Sampled rows, rich in hits. Any-hit rate of the full collection: about 1.1%.
Avidin bead fluor – compound fluoresces at 488/530 nm on avidin beads; compound fluorescence 488/530 nm, flow cytometry; active compounds read high; fluorescence (KMESF) at 10 µM; 0.38% of 220,000 active; in the data active = fluorescence above about 47
Pemphigus Ab inh – human desmoglein-3 autoantibody binding inhibition; 0.48% of 310,000 active; binding (percent of control), % at 10 µM; DSG3-coupled beads, scFv-anti-DSG3-GFP binding, flow cytometry; active compounds read low; AID 588358; P32926;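 active = binding more than 3 SD below its plate's average and above zero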;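 note: hits lower antibody fragment binding to DSG3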
Target sequence (P32926 whole entry, looked up, the tested form may be a part): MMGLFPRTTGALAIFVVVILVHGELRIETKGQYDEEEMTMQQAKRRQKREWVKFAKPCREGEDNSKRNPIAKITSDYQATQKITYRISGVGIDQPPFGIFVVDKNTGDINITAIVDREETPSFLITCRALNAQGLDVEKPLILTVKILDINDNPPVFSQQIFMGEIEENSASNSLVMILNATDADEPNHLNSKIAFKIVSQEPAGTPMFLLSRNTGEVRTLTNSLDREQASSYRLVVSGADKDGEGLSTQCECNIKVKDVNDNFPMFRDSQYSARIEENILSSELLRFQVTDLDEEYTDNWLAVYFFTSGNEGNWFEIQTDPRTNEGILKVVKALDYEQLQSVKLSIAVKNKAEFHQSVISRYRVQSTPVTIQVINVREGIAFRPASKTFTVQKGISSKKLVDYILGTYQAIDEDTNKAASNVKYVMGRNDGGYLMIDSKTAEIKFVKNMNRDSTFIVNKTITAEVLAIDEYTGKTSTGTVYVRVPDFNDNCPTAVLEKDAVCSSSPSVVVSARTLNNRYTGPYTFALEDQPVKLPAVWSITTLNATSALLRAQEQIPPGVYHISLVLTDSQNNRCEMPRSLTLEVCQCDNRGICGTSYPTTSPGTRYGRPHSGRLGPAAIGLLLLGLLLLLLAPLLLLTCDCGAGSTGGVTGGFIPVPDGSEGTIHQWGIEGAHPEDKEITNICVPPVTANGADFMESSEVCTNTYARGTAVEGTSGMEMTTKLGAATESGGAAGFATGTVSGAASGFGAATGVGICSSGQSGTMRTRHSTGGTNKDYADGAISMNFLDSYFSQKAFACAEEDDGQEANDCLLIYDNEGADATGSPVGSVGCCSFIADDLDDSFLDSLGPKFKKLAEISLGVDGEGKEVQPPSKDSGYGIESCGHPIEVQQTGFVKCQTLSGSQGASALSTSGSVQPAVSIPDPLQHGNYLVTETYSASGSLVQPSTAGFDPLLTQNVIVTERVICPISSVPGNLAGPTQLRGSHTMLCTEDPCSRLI
GSH bead fluor – compound fluoresces at 488/530 nm on GSH beads | GSH beads flow cytometry, compound fluorescence 488/530 nm; active compounds read high | fluorescence (KMESF) at 10 µM | 0.25% of 190,000 active | AID 1776; in the data active = fluorescence above about 89;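 note: glutathione beads carrying GST-tagged Bcl family fusion proteins plus one bare bead set; values are compound well signal with DMSO vehicle wells as background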
Arr AP2 block – human beta-arrestin and AP2 interaction inhibition; FITC-arrestin peptide / GST-AP2 beads, flow cytometry; AP2 beta2 appendage carries R879A mutation; AID 504490; 0.31% of 340,000 active; inhibition, % at 10 µM;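 active = inhibition above a set limit, near 3 SD of compounds lacking own fluorescence, cut at about 54% in these data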;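 note: plate controls were DMSO wells for no effect and 5 µM unlabelled arrestin peptide for full effect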
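test system = AP2 appendage R879A on GSH beads | buffer or medium = PBS plus Tween 20 (0.05%) and BSA (0.1%) | incubation = 12 min plus 1 h, RT | detection = bead flow cytometry, FITC channel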
Numbers without * were called inactive; x = not tested or not shown.

SMILES	Avidin bead fluor	Pemphigus Ab inh	GSH bead fluor	Arr AP2 block
CC(C)Nc1nnc(SC(C)C(=O)NCc2ccc3c(c2)OCO3)s1 (stereo not given)	9	103.9	22	-2.8
O=C(NC1CCCc2ccccc21)c1cccnc1 (stereo not given)	7	99.5	256*	-1.9
Cc1ccc2nc3c(cc2c1)c(NC(=O)c1ccccn1)nn3CC(C)C	62*	100.9	25	27.6
CCn1nc(NC(=O)c2ccccn2)c2cc3cc(C)ccc3nc21	24	x	25	36.7
COc1ccc(C(=O)NCC(C)(c2ccccc2)c2ccccc2)cc1S(=O)(=O)N1CCOCC1	x	104.7	x	-12.1
Cc1cc(C(=O)OCc2nnc(-c3ccccc3)o2)c(C)n1-c1ccccc1	7	99.0	261*	-30.1
Cc1nc(N2CCN(C(=O)c3cnccn3)CC2)c2c3c(sc2n1)CC(C(C)(C)C)CC3 (stereo not given)	x	95.0	x	18.4
Cn1c(O)c(N=NC(=O)CNC(=O)c2ccccc2)c2cc(Br)ccc21	x	x	x	22.0
COc1ccc(N(CC(=O)Nc2ccc3c(c2)OCCO3)S(=O)(=O)c2cccc(C)c2)cc1	x	122.6	x	29.9
COc1ccc(-n2sc3ccccc3c2=O)cc1	x	74.1*	x	x
O=C(Nc1ccccc1C(=O)N1CCN(Cc2ccccc2)CC1)c1ccc(F)cc1	x	x	x	4.2
N#Cc1c(N)oc(-c2ccccc2)c1-c1ccccc1	10	102.0	268*	3.1
Cc1ccccc1NC(=O)COc1ccccc1C	x	97.3	x	35.1
O=C(O)c1cc(-n2nnnc2SCc2ccccc2F)ccc1Cl	8	74.0*	18	12.0
O=C1N/C(=C/c2cccn2-c2ccccc2)C(=O)N1Cc1ccc(F)cc1	4	83.7	7	0.7
CSc1sc(C(=O)NCC2CC2)c2c1S(=O)(=O)N(C)c1ccccc1-2	7	92.7*	x	-19.9
C=CCN1C(=O)c2ccc(C(=O)N(CC(C)C)c3c(N)n(CCCC)c(=O)[nH]c3=O)cc2C1=O	x	75.6*	x	-4.8
CCCC(=O)Nc1cc(C(=O)N(C)CC(OC)OC)ccc1S(=O)(=O)c1ccc(C)cc1	x	99.5	x	-9.6
CC(C)CSc1ccc(S(=O)(=O)NCC(=O)O)cc1[N+](=O)[O-]	169*	95.5	21	24.9
COc1ccc(-n2sc3ccc(F)cc3c2=O)cc1	x	50.3*	x	30.4
CCOC(=O)c1c[nH]c2c(Cl)c(Cl)ccc2c1=O	10	86.0*	5	6.5
CCCC(=O)Nc1ccc(C(N)=O)cc1	8	98.8	14	-7.6
CCOC(=O)c1c(C)[nH]c(C(=O)Cn2nnc(-c3ccccc3)n2)c1C	18	x	265*	12.4
Cc1ccc(C)c(-n2sc3ccc(F)cc3c2=O)c1	x	55.0*	x	7.8
CCNC(=S)Nc1ccc(N2CCCCC2)cc1	15	98.1	8	-6.4
SMILES	Avidin bead fluor	Pemphigus Ab inh	GSH bead fluor	Arr AP2 block
Nc1[nH]nc2nc(N3CCCC3)nc(-c3ccccc3)c12	3	x	33	13.2
NS(=O)(=O)c1ccc(NC(=O)c2ccc(-c3ccccc3)cc2)cc1	10	x	57	4.7
CSc1sc(C(=O)NCC2CC2)c(-c2cccs2)c1C#N	5	92.2	x	-3.8
CC(=O)Nc1cccc(OCc2ccc(S(=O)(=O)Cc3ccccc3)cc2)c1	2	58.5*	12	7.1
CCn1c(SCC(=O)Nc2ccc(-c3nc4ccc(C)cc4s3)cc2)nnc1-c1ccccc1	256*	x	24	x
Cc1ccccc1C(=O)NNC(=S)NC(=O)c1cccs1	x	78.9*	x	1.1
Cc1ccc(C)c(OCCC(=O)OCC(=O)c2c(N)n(C)c(=O)n(C)c2=O)c1	x	104.4	x	26.7
O=C(COC(=O)Cc1ccc(-c2ccccc2)cc1)NCc1ccc(F)cc1	5	19.4*	11	7.5
COc1ccc(CNC(=O)c2ccc(Cl)c(NC3=NC4CS(=O)(=O)CC4S3)c2)cc1 (stereo not given)	x	67.6*	x	-9.6
O=C(COC(=O)c1c(Cl)ccc(Cl)c1Cl)NC1CCS(=O)(=O)C1 (stereo not given)	10	105.3	17	3.1
COC(=O)c1ccc(C)c(NC(=O)c2nn(C)c(=O)c3ccccc23)c1	7	98.0	59	-4.6
CNc1nc(Nc2ccc(Br)cc2)nc(N)c1[N+](=O)[O-]	13	51.0*	4	5.8
CC1=CC2=NC(=O)/C(=C/c3cccs3)C(=N)N2O1	4	x	x	37.9
O=c1c2ccccc2oc2cc(-c3ccc(CN4CCOCC4)cc3)ccc12	x	101.2	x	0.1
C/C(=N\Nc1ccc(S(=O)(=O)Nc2ccc(Cl)cc2)cc1[N+](=O)[O-])c1ccc(N2CCOCC2)cc1	2	98.1	5	5.4
Cc1ccc(-n2c(SCC(=O)N/N=C/c3ccccc3C(=O)O)nnc2-c2ccccc2)cc1	5	102.0	x	-3.3
S=c1[nH]nc(-c2ccccc2Cl)n1CC1CCCO1 (stereo not given)	52*	96.6	30	2.2
CCCCn1c(N)c(N(CC(C)C)C(=O)CCNC(=O)c2ccc(Cl)cc2)c(=O)[nH]c1=O	x	102.5	x	-12.4
CCC(=O)Oc1ccc(C(=O)Nc2cccc(C(=O)NC(C)(C)C)c2)cc1	10	86.7*	14	1.2
COCCn1c(-c2ccc(-c3ccc([N+](=O)[O-])cc3Br)o2)nc2c1c(=O)[nH]c(=O)n2CC(C)C	10	78.0*	13	8.6
COc1ccc(C(O)c2coc3ccc(O)c(CN(C)C)c23)cc1 (stereo not given)	83*	94.8	16	0.6
ClC(Cl)(c1nnnn1-c1ccccc1)c1nnnn1-c1ccccc1	5	77.2*	2	-21.8
CC(=O)Nc1ccc(S(=O)(=O)Nc2nc3ccccc3nc2Nc2cccc(S(N)(=O)=O)c2)cc1	6	84.4	x	6.0
CC(=O)c1cnc(N(C)C)s1	7	101.7	21	9.5
CCN(CC)S(=O)(=O)c1csc(C(=O)OCC(=O)c2ccccc2)c1	4	97.4	104*	22.5
SMILES	Avidin bead fluor	Pemphigus Ab inh	GSH bead fluor	Arr AP2 block
COc1ccc(Nc2nc(N)c([N+](=O)[O-])c(NCc3ccccc3)n2)cc1	56*	113.9	x	8.1
O=C1CCCC(=O)N1c1ccc(F)cc1	x	92.2	x	8.8
CNS(=O)(=O)c1cccc(C(=O)OC2CCOC2=O)c1 (stereo not given)	x	x	x	-9.3
Cc1ccccc1OCC(=O)Nc1ccccc1-c1ccccc1	x	8.5*	x	9.1
O=C(CN1CCOCC1)N1CCN(S(=O)(=O)c2ccccc2)C1c1ccccc1 (stereo not given)	59*	102.8	14	17.3
Cc1ccsc1C(=O)Nc1cccc(S(=O)(=O)N(C)C)c1	5	101.9	12	3.2
O=C(Cn1ccnc1[N+](=O)[O-])N(CCO)CCO	x	105.7	x	x
CC(C)(C)c1ccc(C(=O)NC(=S)NNC(=O)c2cccs2)cc1	3	81.0*	8	30.4
COc1cc(C(=O)Nc2cccc(C)c2C)ccc1OCC(=O)N1CCOCC1	x	103.7	x	-1.4
CC(NC(=O)CSc1nc2sc3c(c2c(=O)n1-c1ccccc1)CCCC3)c1ccccc1 (stereo not given)	4	79.4*	16	26.4

Assay outcomes as filed in PubChem BioAssay.
